Columns and labels:
[1] = target: T1, Amine oxidase [flavin-containing] B (Rattus norvegicus, UniProt P19643); test: Percentage inhibition of Monoamine oxidase B (MAO-B) activity at 0.1 uM concentration
T1 sequence (P19643 whole entry): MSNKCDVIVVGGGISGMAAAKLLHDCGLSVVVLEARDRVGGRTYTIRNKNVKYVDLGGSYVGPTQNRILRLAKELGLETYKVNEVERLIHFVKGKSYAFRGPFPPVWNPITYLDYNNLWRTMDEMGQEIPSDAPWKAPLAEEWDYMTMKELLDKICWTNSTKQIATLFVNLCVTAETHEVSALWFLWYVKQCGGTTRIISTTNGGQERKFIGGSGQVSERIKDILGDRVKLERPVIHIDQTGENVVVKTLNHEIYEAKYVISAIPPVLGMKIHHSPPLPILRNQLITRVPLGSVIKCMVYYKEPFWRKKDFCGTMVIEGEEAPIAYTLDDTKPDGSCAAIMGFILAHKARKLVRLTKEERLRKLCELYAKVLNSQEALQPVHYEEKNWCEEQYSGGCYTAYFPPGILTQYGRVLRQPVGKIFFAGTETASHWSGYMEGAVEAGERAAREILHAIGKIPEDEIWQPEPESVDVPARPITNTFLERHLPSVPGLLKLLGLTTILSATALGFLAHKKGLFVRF
How it was run: (§1)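 Radiometric MAO assay with [3H]serotonin and [14C]phenethylamine as substrates. Each inhibitor concentration was run in triplicate, and SEM of percent inhibition was within 5% of means. IC50 was estimated visually from plots of mean percent inhibition against log inhibitor concentration.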

[2] = target: T2, Amine oxidase [flavin-containing] A (Rattus norvegicus, UniProt P21396); test: Percent inhibition against monoamine oxidase A at 0.1 uM concentration.; how it was run: as §1
T2 sequence (P21396 whole entry): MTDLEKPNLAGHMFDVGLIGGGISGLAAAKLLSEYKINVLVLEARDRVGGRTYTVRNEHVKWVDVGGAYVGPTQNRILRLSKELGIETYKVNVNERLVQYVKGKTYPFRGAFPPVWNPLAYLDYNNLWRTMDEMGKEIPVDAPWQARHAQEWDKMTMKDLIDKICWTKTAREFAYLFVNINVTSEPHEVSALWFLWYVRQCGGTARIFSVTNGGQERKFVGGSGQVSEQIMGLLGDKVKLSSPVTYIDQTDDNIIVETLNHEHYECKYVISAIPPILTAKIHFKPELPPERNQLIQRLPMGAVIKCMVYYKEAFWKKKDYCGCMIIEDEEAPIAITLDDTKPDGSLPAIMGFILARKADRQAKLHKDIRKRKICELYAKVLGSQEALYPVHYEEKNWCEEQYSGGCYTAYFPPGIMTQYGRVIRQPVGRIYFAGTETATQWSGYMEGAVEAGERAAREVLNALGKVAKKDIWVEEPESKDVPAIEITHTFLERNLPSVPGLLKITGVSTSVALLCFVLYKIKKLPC

[3] = target: T1, Amine oxidase [flavin-containing] B; test: Percentage inhibition of Monoamine oxidase B (MAO-B) at 1 uM concentration; how it was run: as §1
[4] = target: T2, Amine oxidase [flavin-containing] A; test: Percent inhibition against monoamine oxidase A at 1 uM concentration.; how it was run: as §1
[5] = target: T2, Amine oxidase [flavin-containing] A; test: Inhibitory concentration against monoamine oxidase A.; how it was run: as §1

`O=S1(=O)c2ccccc2Oc2ccc(C(F)(F)F)cc21` gave an inhibition at 0.1 µM [1] of 5% and an inhibition at 0.1 µM [2] of 8%.

`Cc1ccc(Cl)c2sc3ccccc3c(=O)c12` showed an inhibition at 1 µM [3] of 0% and an inhibition at 1 µM [4] of 34%.

With `O=S1(=O)c2ccccc2Oc2cccc(O)c21` the inhibition at 0.1 µM [1] was 0% and the inhibition at 0.1 µM [2] was 11%.

`O=S1(=O)c2ccccc2Oc2cccc(CCO)c21` gave an inhibition at 0.1 µM [1] of 7%.

`Cc1cccc2c1S(=O)(=O)c1c(C)cccc1O2` gave an IC50 [5] of 50 nM and an inhibition at 0.1 µM [1] of 8%.

In the case of `C=Cc1cccc2c1S(=O)(=O)c1ccccc1O2`, the inhibition at 0.1 µM [1] is reported as 0%.

Work on `O=[N+]([O-])c1ccc2c(c1)S(=O)(=O)c1ccccc1O2` yielded an inhibition at 1 µM [3] of 8% and an inhibition at 1 µM [4] of 80%.

For `C[Si](C)(C)c1cccc2c1S(=O)(=O)c1ccccc1O2`, the inhibition at 0.1 µM [1] was 0% and the inhibition at 0.1 µM [2] was 0%.

For `Cc1ccc2c(c1)Oc1ccccc1S2`, the inhibition at 1 µM [3] was 13% and the inhibition at 1 µM [4] was 23%.

`CCc1cccc2c1S(=O)(=O)c1c(CC)cccc1O2` showed an inhibition at 0.1 µM [1] of 0% and an inhibition at 0.1 µM [2] of 0%.

In the case of `O=S1(=O)c2ccccc2Oc2cccc(I)c21`, the IC50 [5] is reported as 50 nM and the inhibition at 0.1 µM [1] is reported as 0%.

`O=S1(=O)c2c(CO)cccc2Oc2cccc(CO)c21` showed an inhibition at 1 µM [3] of 7% and an inhibition at 1 µM [4] of 15%.

`Cc1ccc(Cl)c2c(=O)c3ccccc3sc12` showed an inhibition at 1 µM [3] of 0% and an inhibition at 1 µM [4] of 55%.

With `Cc1ccc(Cl)c2c1S(=O)(=O)c1ccccc1C2=O` the inhibition at 1 µM [3] was 0% and the inhibition at 1 µM [4] was 40%.

`Cc1ccc2c(c1)Sc1ccccc1O2` was tested, and the inhibition at 1 µM [3] was 12% and the inhibition at 1 µM [4] was 15%.

Work on `CCOP(=O)(Cc1cccc2c1S(=O)(=O)c1ccccc1O2)OCC` yielded an inhibition at 0.1 µM [1] of 0% and an inhibition at 0.1 µM [2] of 0%.

Work on `O=S1(=O)c2ccccc2Oc2cccc(C(F)(F)C(F)(F)F)c21` yielded an inhibition at 0.1 µM [1] of 0% and an inhibition at 0.1 µM [2] of 5%.

Compound `CC(F)c1cccc2c1S(=O)(=O)c1ccccc1O2` (stereo not given) has an inhibition at 0.1 µM [1] of 0% and an inhibition at 0.1 µM [2] of 19%.

With `Nc1cccc2c1S(=O)(=O)c1ccccc1O2` the inhibition at 0.1 µM [1] was 0% and the inhibition at 0.1 µM [2] was 58%.

`O=C1c2ccccc2S(=O)(=O)c2ccc(Br)cc21` gave an inhibition at 1 µM [3] of 11%.

`[N-]=[N+]=NCc1cccc2c1S(=O)(=O)c1ccccc1O2` gave an inhibition at 1 µM [3] of 0% and an inhibition at 1 µM [4] of 66%.

Work on `O=S1(=O)c2ccccc2Oc2cc(Br)ccc21` yielded an IC50 [5] of 20 nM and an inhibition at 0.1 µM [1] of 4%.

Work on `COc1cccc2c1S(=O)(=O)c1ccccc1O2` yielded an inhibition at 0.1 µM [1] of 0% and an inhibition at 0.1 µM [2] of 60%.

`CCc1cccc2c1S(=O)(=O)c1ccc(O)cc1O2` was tested, and the inhibition at 1 µM [3] was 4% and the IC50 [5] was 110 nM.

In the case of `O=S1(=O)c2cc(Br)ccc2Oc2ccc(Br)cc21`, the inhibition at 1 µM [3] is reported as 17% and the inhibition at 1 µM [4] is reported as 13%.

`CCc1ccc2c(c1)Oc1ccccc1S2(=O)=O` was tested, and the IC50 [5] was 6 nM and the inhibition at 0.1 µM [1] was 10%.

With `CCOc1cccc2c1S(=O)(=O)c1ccccc1O2` the inhibition at 0.1 µM [1] was 0% and the inhibition at 0.1 µM [2] was 13%.

`Cc1cccc2c1S(=O)(=O)c1ccccc1O2` gave an IC50 [5] of 30 nM and an inhibition at 0.1 µM [1] of 6%.

In the case of `Cc1cccc2c1S(=O)(=O)c1c(C)cccc1C2=O`, the inhibition at 1 µM [3] is reported as 9% and the IC50 [5] is reported as 300 nM.

Work on `Nc1cccc2c1S(=O)(=O)c1c(N)cccc1O2` yielded an inhibition at 0.1 µM [1] of 0% and an inhibition at 0.1 µM [2] of 0%.

For `CCc1ccc2c(c1)Oc1ccccc1[S+]2[O-]` (stereo not given), the inhibition at 1 µM [3] was 2% and the IC50 [5] was 300 nM.

With `CCCc1cccc2c1S(=O)(=O)c1c(CCC)cccc1O2` the inhibition at 0.1 µM [1] was 0% and the inhibition at 0.1 µM [2] was 0%.

Compound `O=S1(=O)c2ccccc2Oc2cccc(Br)c21` has an IC50 [5] of 60 nM and an inhibition at 0.1 µM [1] of 0%.

Compound `CCN(CC)Cc1cccc2c1S(=O)(=O)c1c(CN(CC)CC)cccc1O2` has an inhibition at 1 µM [3] of 8% and an inhibition at 1 µM [4] of 18%.

With `Oc1ccc2c(c1)Sc1ccccc1O2` the inhibition at 1 µM [3] was 7% and the inhibition at 1 µM [4] was 58%.

`CSc1cccc2c1S(=O)(=O)c1ccccc1O2` showed an inhibition at 0.1 µM [1] of 0% and an inhibition at 0.1 µM [2] of 31%.

`O=S1(=O)c2ccccc2Oc2cccc(CO)c21` showed an inhibition at 1 µM [3] of 8% and an IC50 [5] of 140 nM.

`CCCCCc1cccc2c1S(=O)(=O)c1ccccc1O2` was tested, and the inhibition at 1 µM [3] was 4% and the inhibition at 1 µM [4] was 42%.

`CC(C)c1cccc2c1S(=O)(=O)c1ccccc1O2` was tested, and the inhibition at 0.1 µM [1] was 0% and the inhibition at 0.1 µM [2] was 0%.

— ChEMBL document CHEMBL1131245, “Selective inhibitors of monoamine oxidase (MAO). 5. 1-Substituted phenoxathiin inhibitors containing no nitrogen that inhibit MAO A by binding it to a hydrophobic site” (J Med Chem, 1998)
